# Assay results of several laboratories.
# Each line is one published result; the experiments were not run side by side.
SMILES,target or system,assay,test system,setting,measurement,result
C[C@@H]1CN2c3c(cc4c(N5C(=O)OC[C@@H]5C)noc4c3F)CC3(C(=O)NC(=O)NC3=O)[C@H]2[C@H](C)O1,Klebsiella pneumoniae,"microbial growth, broth dilution",ATCC10031,,MIC,0.25 µg/mL
COc1ccc(Nc2nn3c(-c4ccccc4)ccnc3c2C(=O)Nc2ccccc2)cc1,Caco-2,"cell growth or viability, MTT",,"25 µg/mL, 48 h, serum-free",viability,56.6%
COc1ccc(-c2c(-c3ccc(C#N)c(F)c3)nc(N3CCC(N)CC3)n(C)c2=O)cc1F,TC-32,"cell growth or viability, resazurin",,,IC50,36 µM
O=c1ccc2nc3ccc(O)cc3oc-2c1,Klebsiella pneumoniae,microbial growth,,24 h,MIC,> 32 µg/mL
Cc1c2ccncc2c(C)c2c1[nH]c1ccccc12,Caco-2,"cell growth or viability, SRB",,72 h,GI50,4.91 µM
Oc1c(Cl)cc(Cl)cc1-c1[nH]c(Cl)c(Cl)c1Cl,Streptococcus pneumoniae,microbial growth,ATCC49619,,MIC,0.13 µM
N.N.[Cl][Pt][Cl],A2780,"cell growth or viability, MTT",,,IC50,0.31 µM
O=c1ccc2nc3ccc(OCc4ccc([N+](=O)[O-])o4)cc3oc-2c1,Klebsiella pneumoniae,microbial growth,,24 h,MIC,> 32 µg/mL
Oc1c(Br)cc(Br)cc1-c1[nH]c(Br)c(Br)c1Br,Streptococcus pneumoniae,microbial growth,ATCC49619,,MIC,0.04 µM
